Experiments:
[1] = melting temperature; fluorescence melt of hairpins on a sequencing array, two-state fit, raised by 9.35 °C to match UV melts; conditions: sodium 0.088 M
Method in brief: (§1)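 Cy3 fluorescence of library hairpins on a sequenced MiSeq flow cell, with annealed Cy3 and quencher oligos, was imaged in 50 mM Na-HEPES pH 8.0, 25 mM NaCl in 2.5 °C steps up to 60 °C. Signals were normalised to pre-quench Cy3 and to control variants. Melting temperature and folding enthalpy came from bootstrapped two-state fits, inverse-variance combined over four replicates. Fitted temperatures were raised by 9.35 °C to match UV melts.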

[2] = folding enthalpy; higher = less favourable; fluorescence melt of hairpins on a sequencing array, two-state fit; conditions: sodium 0.088 M
Method in brief: as §1

Sequence	Tm [1]	folding enthalpy [2]
GCGGTCATCCGC ((((....))))	59.3 °C	-26.7 kcal/mol
GCCCTGCGAAAGCATCGC ((..(((....)))..))	33.6 °C	-7.06 kcal/mol
GCAGTACGAAAGTAATGC (((.(((....))).)))	55.4 °C	-40 kcal/mol
GTACCTGGAAACAGATAC (((.(((....))).)))	32.7 °C	-18.8 kcal/mol
GTCAAAGCGAAAGCTGAC (((..(((....))))))	48.1 °C	-21.2 kcal/mol
GGGCCGCCGAAAGGCCCC (((..(((....))))))	64.1 °C	-13.6 kcal/mol
GATCCGCTCACGGATC ((((((....))))))	63.3 °C	-41.3 kcal/mol
GCAATCGAAAGATGGTGC ((((((....)))..)))	36.3 °C	-21.2 kcal/mol
GATCATGTATATGATC ((((((....))))))	55.3 °C	-41.7 kcal/mol
GGAGTCGAAAGACATCC ((((((....))).)))	42.8 °C	-18.2 kcal/mol
GTGTCTCCGAAAGGACAC (((..(((....))))))	45.7 °C	-25.1 kcal/mol
GATCTCGCGTGAGATC ((((((....))))))	53.8 °C	-34.7 kcal/mol
GCGTTACGAAAGTATCGC (((.(((....))).)))	55.2 °C	-47.6 kcal/mol
GAACGCGAAAGCGCTTC ((((((....))).)))	48.6 °C	-14.3 kcal/mol
GCGGCGGACCGC ((((....))))	54.9 °C	-22.6 kcal/mol
GCACATGCGAAAGCATGC (((..(((....))))))	40.4 °C	-7.24 kcal/mol
GCGCTCGAAAGAGACGC ((((((....))).)))	58 °C	-28.6 kcal/mol
GCTTAGCGAAAGCGAAGC ((((.((....)).))))	60.8 °C	-22.4 kcal/mol
GCTGCGGGAAACTGCAGC (((((.(....).)))))	64.5 °C	-40.6 kcal/mol
GATCCCAGAGGGATC ((((((...))))))	68.5 °C	-34.2 kcal/mol
GGCATCGAAAGATTCGCC ((((((....)))..)))	36.5 °C	-25.4 kcal/mol
CGCGGAAAGATCCGCG ((((((....))))))	64.2 °C	-33.8 kcal/mol
GATCGCGAAAGCGACATC ((((((....)))..)))	32.1 °C	-8.3 kcal/mol

Sequence	Tm [1]	folding enthalpy [2]
GATCCTCACAAGGATC ((((((....))))))	53 °C	-33.6 kcal/mol
CGAAACGGAAACGTATCG (((.(((....))).)))	42.6 °C	-30.8 kcal/mol
GTACCCGAAAGGGGTTAC ((((((....)))..)))	35.2 °C	-10.1 kcal/mol
GCATTCGAAAGAACTGC ((((((....))).)))	34.9 °C	-28.2 kcal/mol
GCACTCGAAAGAGAGTGC ((((((....)))..)))	59.9 °C	-38.7 kcal/mol
GGTGCCCGAAAGGGTACC (((.(((....))).)))	68.2 °C	-33.4 kcal/mol
GCCCAGCGAAAGCTTGGC (((.(((....))).)))	54.9 °C	-53 kcal/mol
GCCTCTCGAAAGAGGGC (((.(((....))))))	54.4 °C	-30.6 kcal/mol
GGGCATGGAAACACGCCC ((((.((....)).))))	51.8 °C	-45.3 kcal/mol
GTACGGGGAAACCCGTGC (.(((((....))))).)	55.6 °C	-26.9 kcal/mol
ACTTGGAAACAAGT (((((....)))))	38.4 °C	-17.8 kcal/mol
GTGACGGCGAAAGCCCAC (((..(((....))))))	44.3 °C	-12.1 kcal/mol
GCGCTATCGAAAGATCGC (((..(((....))))))	44.2 °C	-25.6 kcal/mol
GTCCACGAAAGTGGGGAC ((((((....)))..)))	46.4 °C	-10.4 kcal/mol
GTTGAGAAATCAAC (((((....)))))	42.2 °C	-19.9 kcal/mol
GGCCCGTCGAAAGACGCC (((..(((....))))))	37 °C	-8.97 kcal/mol
GAGAGTGGAAACACTCCC (.(((((....))))).)	38.1 °C	-13.7 kcal/mol
GGATCCCGAAAGGGTTCC (((.(((....))).)))	54.3 °C	-29.8 kcal/mol
GCAACAGCGAAAGCTTGC (((..(((....))))))	46.6 °C	-19.5 kcal/mol
GCGCCGCGAAAGCGTTGC ((..(((....)))..))	47.6 °C	-15.3 kcal/mol
GGTCGTGCGAAAGCAACC (((..(((....))))))	27.6 °C	-8.03 kcal/mol
GCCAGCGAAAGCTAGGGC ((((((....)))..)))	52.7 °C	-31.6 kcal/mol
GATCGGGGATCCGATC ((((((....))))))	62.8 °C	-40.7 kcal/mol

— the array DNA melting data of Ke et al. (doi:10.1101/2024.01.08.574731)
